Bioassay records deposited in PubChem BioAssay by several laboratories.
In the library only some 1.6% were active in any assay of this set; here they are far more common.
Neddyl block: inhibitors of human cullin neddylation; calls only at 25 µM; P61081+Q13564; 360,000 compounds, 0.58% hits; TR-FRET cullin neddylation, biochemical; in the data active = inhibition above about 36%
UBC13 polyUb: human UBC13 polyubiquitination inhibition; P61088; UBC13 polyubiquitin chain formation, TR-FRET; inhibition, % at 20 µM; 330,000 compounds, 0.47% hits; in the data active = inhibition above about 45%, passing the limit was not always enough
RAD52 inh: inhibitors of human RAD52 DNA annealing | 360,000 compounds, 0.46% hits | inhibition, % at 18.7 µM | AID 651710 | recombinant RAD52 DNA annealing, FRET fluorescence | P43351;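 active = every replicate showing at least 50% inhibition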
Target sequence (P43351 whole entry, looked up): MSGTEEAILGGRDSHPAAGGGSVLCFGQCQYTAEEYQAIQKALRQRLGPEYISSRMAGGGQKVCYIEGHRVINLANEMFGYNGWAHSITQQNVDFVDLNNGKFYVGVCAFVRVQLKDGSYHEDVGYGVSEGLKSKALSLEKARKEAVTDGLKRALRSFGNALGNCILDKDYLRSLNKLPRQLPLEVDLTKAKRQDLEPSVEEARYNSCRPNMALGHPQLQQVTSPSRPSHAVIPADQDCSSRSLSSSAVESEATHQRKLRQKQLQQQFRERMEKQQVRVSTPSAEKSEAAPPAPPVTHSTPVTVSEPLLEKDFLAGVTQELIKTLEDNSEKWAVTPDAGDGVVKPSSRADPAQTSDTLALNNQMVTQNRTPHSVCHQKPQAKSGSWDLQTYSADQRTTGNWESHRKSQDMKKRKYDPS
DNA FID counter: displaces DNA intercalator in HCV helicase counter-screen. DNA fluorescent intercalator displacement, fluorescence. inhibition, % at 7.9 µM. 290,000 compounds, 0.17% hits; in the data active = inhibition above about 37%;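 also: 0% = vehicle and 100% = reference compound; higher means more ethidium bromide displaced from hairpin DNA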
RAD54 inh: blocks human RAD54 Holliday junction branch migration; 360,000 compounds, 0.14% hits; inhibition, % at 10.4 µM; FAM/BHQ fluorescence; Q92698; AID 602329;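 active = mean normalized replicate activity at least 40 and at least half of replicates scoring 40 or more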;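 also: 0% = median of neutral control wells and 100% = median of positive control wells; inhibitors cause a drop in the FAM fluorescence signal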
Apaf1 inhib: human Apaf-1 inhibition; O14727; reconstituted apoptosome caspase-3 activity, DEVD-Rh110 fluorescence; inhibition, % at 20 µM; 330,000 compounds, 0.71% hits; active = inhibition of at least 40% at 20 µM;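 also: plate controls were DMSO wells for no effect and DEVD-CHO caspase inhibitor wells for full effect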
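System – cell-free apoptosome with Apaf-1, procaspase-3 and caspase-9 · Buffer or medium – pH 7.5 Hepes buffer with CHAPS, BSA, DTT · Also added – cytochrome c with DEVD-Rh110 · Times – 30 min compound preincubation, 50 min activation, room temperature · Technique – Rh110 fluorescence intensity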
Casp3 counter: inhibits human caspase-3 in UBC13 counter-screen; shares compounds with UBC13 polyUb; Recombinant caspase-3, Caspase-Glo 3/7 luminescence, 60 min; inhibition, % at 20 µM; 1,400 compounds, 4% hits; AID 488856;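 active = mean inhibition across replicates above about 26%, limit read from the data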;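 also: plate controls were DMSO with caspase-3 for no effect and DMSO wells lacking enzyme for full effect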
UBC13 conf: confirmation of human UBC13 polyubiquitin inhibitors; UBC13 polyubiquitination, TR-FRET, biochemical; inhibition, % at 10 µM; AID 488859; 1,400 compounds, 68% hits; shares compounds with UBC13 polyUb; in the data active = inhibition above about 45%
Apaf-1 inh conf2: confirmation of Apaf-1 inhibitors | inhibition, % at 20 µM | shares compounds with Apaf1 inhib | reconstituted apoptosome, caspase-3 DEVD-Rh110 fluorescence | 1,800 compounds, 25% hits;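 active = mean inhibition of at least 40% at 20 µM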;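 also: plate controls were DMSO wells for no effect and DEVD-CHO caspase inhibitor control wells for full effect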
Rh110 interf inh: interferes with Rh110 fluorescence, flagging false Apaf-1 inhibitors. 1,800 tested, under 10 active. Rh110 fluorescence interference, quenched caspase reaction. shares compounds with Apaf1 inhib. activation (fluorescence interference), % at 20 µM;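 active = signal rise of 40% or more at 20 µM, treated as a fluorescence artifact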
Fluor interf inh: Apaf-1 inhibitor counter-screen fluorescence artifact; shares compounds with Apaf1 inhib; fluorescence interference counterscreen, Apaf-1 assay format; IC50, µM; 460 tested, under 10 active; call rule not given here
The depositor's hits bear a star; i = inactive; nt = no result given.

SMILES | Neddyl block | UBC13 polyUb | RAD52 inh | DNA FID counter | RAD54 inh | Apaf1 inhib | Casp3 counter | UBC13 conf | others
CCCN(CC(=O)Nc1ccccc1C)C(=O)C1CC(=O)N(c2ccccc2C(C)CC)C1 (stereo not given) | i | 15 | 2 | nt | -9 | 48* | nt | nt | Apaf-1 inh conf2=33;Rh110 interf inh=4
COc1ccc(/C=N/Nc2cc(C)nc3ccc(Br)cc23)cc1 | i | 61* | 4 | 28 | 119* | 55* | 4 | 85* | Apaf-1 inh conf2=24;Rh110 interf inh=-1
CN(C)C/C=C/C(=O)Nc1cccc(-c2c[nH]c3ncnc(Oc4ccc(NC(=O)CC(=O)Nc5ccc(F)cc5)cc4F)c23)c1 | i | 112* | nt | nt | 6 | 63* | 3 | 117* | Apaf-1 inh conf2=22;Rh110 interf inh=1
CNC[C@@H]1Oc2c(NS(=O)(=O)c3ccc(F)cc3)cccc2C(=O)N([C@H](C)CO)C[C@H]1C | nt | nt | 4 | nt | 6 | nt | nt | nt
CO[C@@H]1CC[C@@H]2CCN(C)C(=O)[C@H](C)N(C)C(=O)c3cc(C#N)ccc3OC[C@H]1O2 | nt | nt | nt | nt | -4 | nt | nt | nt
C[C@@H]1CN([C@@H](C)CO)C(=O)Cc2cc(NC(=O)Nc3ccc(C(F)(F)F)cc3)ccc2O[C@@H]1CN(C)S(=O)(=O)c1cn(C)cn1 | nt | nt | 8 | nt | -6 | nt | nt | nt
C[C@H]1CN([C@@H](C)CO)S(=O)(=O)c2ccc(-c3ccc(F)cc3)cc2O[C@H]1CN(C)CC1CC1 | nt | nt | 21 | nt | 4 | nt | nt | nt
C#CCOCCOCCOCCNc1nc(N2CCN(C(=O)[C@H](Cc3cc4ccccc4[nH]3)n3cc([C@@H](N)C(C)CC)nn3)CC2)nc(N2CCN(C(=O)[C@H](CCCCN)n3cc([C@@H](N)CC(C)C)nn3)CC2)n1 (stereo not given in full) | nt | 98* | nt | 44* | nt | 41* | -2 | 116* | Apaf-1 inh conf2=7;Rh110 interf inh=7
COc1ccc2c(c1)oc(=O)c1cc(OC)ccc12 | nt | -3 | -4 | -1 | -2 | -4 | nt | nt
Oc1ccc(N=Cc2ccc(-c3cccs3)s2)cc1 | nt | 2 | nt | -2 | -23 | 96* | nt | nt | Apaf-1 inh conf2=26;Rh110 interf inh=5
CN(C)CCCNc1cc(C(C)(C)C)nc2c(-c3ccc(Cl)cc3)cnn12 | nt | 89* | 29 | 24 | 9 | 58* | -1 | 95* | Apaf-1 inh conf2=38;Rh110 interf inh=25
CCCCCCCCCCOC(=O)Cn1c(COc2ccccc2OC)[n+](C)c2ccccc21 | i | 64* | 75* | 46* | 42 | 71* | 1 | 68* | Apaf-1 inh conf2=65*;Rh110 interf inh=34;Fluor interf inh=>100
COC(=O)c1ccccc1S(=O)(=O)N1CCC(C(=O)N2CCC2)CC1 | i | 79* | 9 | nt | nt | 55* | 0 | 64* | Apaf-1 inh conf2=27;Rh110 interf inh=-1
COc1ccc(C2NCCc3c2[nH]c2ccccc32)cc1CN1CCc2cc(OC)c(OC)cc2C1C (stereo not given) | i | nt | nt | 18 | nt | nt | nt | nt
CC(C)NC(=O)[C@@]1(C)c2ccccc2C(=O)N(Cc2ccc(OC(F)(F)F)cc2)[C@H]1c1ccc(CO)cc1 | nt | nt | 2 | nt | -15 | nt | nt | nt
C[C@H](CO)N1C[C@H](C)[C@@H](CN(C)C(=O)C2CCC2)Oc2cc(C3=CCCC3)ccc2S1(=O)=O | nt | nt | -2 | nt | -4 | nt | nt | nt
